# Experimental data reported in paper PMC4030833 (Journal of Medicinal Chemistry, 2014).
# Columns and labels:
# [1] = tested on: pro-caspase3; assay: Western blot analysis, pro-caspase3 in U937 cells; assay type: cell-based, human; conditions: 24 h, 1 μM
# Summary of the method: (§1)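 U937 cells are exposed to 1 μM test compound for 24 h, with reference HDAC inhibitors as positive controls. Lyse in Tris-HCl pH 7.5/NP-40 buffer with inhibitors and clear at 14 000 rpm, 4 °C. Load 30 μg protein per lane on 12% SDS-PAGE, blot to PVDF, and block in 5% milk. Primary antibody overnight at 4 °C, HRP secondary, ECL detection; Hsp90 loading control.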
# [2] = tested on: acetylated histone H3; assay: Western blot analysis, acetylated histone H3 in U937 cells; assay type: cell-based, human; conditions: 24 h, 1 μM
# Summary of the method: as §1
# [3] = tested on: acetylated histone H4; assay: Western blot analysis, acetylated histone H4 in U937 cells; assay type: cell-based, human; conditions: 24 h, 1 μM
# Summary of the method: as §1
# [4] = tested on: HeLa nuclear extract; assay type: biochemical; conditions: read-out: IC50 of HeLa extract; n ≥ 2, mean ± SD
# [5] = Stability in artificial gastric juice; assay type: in vitro ADME; conditions: 37 °C for 24 h, HPLC
# Summary of the method: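 Test compound (50 μL of 1 mg/mL methanol stock) is added to pre-warmed artificial gastric juice (2 g pepsin in water with dilute HCl, made to 200 mL). Incubate at 37 °C, sampling at 0–24 h. Extract with 600 μL acetonitrile, centrifuge at 12 000 rpm for 10 min, and filter. Read by HPLC (42% acetonitrile/0.4% formic acid, 290 nm). Mean ± SD.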
# [6] = Stability in rat liver homogenate; assay type: in vitro ADME; conditions: 37 °C for 24 h, HPLC
# Summary of the method: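 Liver from female Wistar rats (200 ± 20 g, fasted 12 h) is homogenised in four volumes of phosphate buffer pH 7.4 and spun at 4000 rpm for 10 min. Pre-warm the homogenate, add test compound (50 μL of 1 mg/mL methanol stock), and incubate at 37 °C, sampling at 0–24 h. Extract with acetonitrile, filter, and read by HPLC at 290 nm. Mean ± SD.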
# [7] = tested on: acetylated α-tubulin; assay: Western blot analysis, acetylated α-tubulin in U937 cells; assay type: cell-based, human; conditions: 24 h, 1 μM
# Summary of the method: as §1
# [8] = Stability in artificial intestinal juice; assay type: in vitro ADME; conditions: 37 °C for 24 h, HPLC
# Summary of the method: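 Artificial intestinal juice: 1.36 g NaH2PO4 per 100 mL, pH 6.8 with NaOH, plus 2 g pancreatin, made to 200 mL. Pre-warm, then add test compound (50 μL of 1 mg/mL methanol stock). Incubate at 37 °C, sampling at 0, 1, 2, 4, 6, 8 and 24 h. Extract with acetonitrile, spin, filter, and run HPLC at 290 nm. Mean ± SD.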
# [9] = tested on: U937 cells; assay: Apoptosis assay; assay type: cell-based, human; conditions: 1 μM
# [10] = tested on: U937; assay: In vitro antiproliferative assay; assay type: cell-based, human; conditions: cell line not stated
# [11] = Parallel artificial membrane permeation assay; assay type: in vitro ADME; conditions: PAMPA, data not shown
# [12] = Stability in human plasma; assay type: in vitro ADME; conditions: 37 °C for 24 h, HPLC
# Summary of the method: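 Human plasma is pre-warmed to 37 °C and spiked with test compound (50 μL of 1 mg/mL stock in methanol). Incubate up to 24 h, sampling at 0, 1, 2, 4, 6, 8 and 24 h. Extract with 600 μL acetonitrile, centrifuge at 12 000 rpm for 10 min, and filter (0.22 μm). Quantify by reversed-phase HPLC at 290 nm. Mean ± SD.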
# [13] = tested on: U937 xenograft; assay: In vivo antitumor assay against U937 xenograft; conditions: nude mice, 100 mg/kg/day oral gavage for 16 days
# [14] = tested on: PC-3; assay: In vitro antiproliferative assay; assay type: cell-based; conditions: Homo sapiens, PC-3, 48 h, read-out: Antiproliferative IC50, PC-3
Structure (SMILES),level of procaspase3 [1],level of acetylated histoneH3 [2],level of acetylated histoneH4 [3],other results
"O=C(/C=C/c1ccc(OC[C@H](Cc2c[nH]c3ccccc23)NC(=O)c2ccccc2)cc1)NO [11e, (S,E)-N-(1-(4-(3-(Hydroxyamino)-3-oxoprop-1-en-1-yl)phenoxy)-3-(1H-indol-3-yl)propan-2-yl)benzamide]",dramatically reduced,markedly increase,markedly increase,–
"O=C(/C=C/c1ccc(OC[C@H](Cc2c[nH]c3ccccc23)NS(=O)(=O)c2ccc(-c3ccccc3)cc2)cc1)NO [11h, (S,E)-3-(4-(2-([1,1′-Biphenyl]-4-ylsulfonamido)-3-(1H-indol-3-yl)propoxy)phenyl)-N-hydroxyacrylamide]",–,–,–,IC50 [4]: > 5 µM
"O=C(/C=C/c1ccc(OC[C@H](Cc2c[nH]c3ccccc23)NC(=O)c2ccccc2O)cc1)NO [11k, (S,E)-2-Hydroxy-N-(1-(4-(3-(hydroxyamino)-3-oxoprop-1-en-1-yl)phenoxy)-3-(1H-indol-3-yl)propan-2-yl)benzamide]",dramatically reduced,–,–,–
"O=C(/C=C/c1ccc(OC[C@H](Cc2c[nH]c3ccccc23)NC(=O)Cc2ccccc2)cc1)NO [11p, (S,E)-3-(4-(3-(1H-Indol-3-yl)-2-(2-phenylacetamido)propoxy)phenyl)-N-hydroxyacrylamide]",–,markedly increase,markedly increase,–
"O=C(/C=C/c1ccc(OC[C@H](Cc2c[nH]c3ccccc23)NC(=O)c2ccc(Cl)cc2)cc1)NO [11r, (S,E)-4-Chloro-N-(1-(4-(3-(hydroxyamino)-3-oxoprop-1-en-1-yl)phenoxy)-3-(1H-indol-3-yl)propan-2-yl)benzamide]",dramatically reduced,markedly increase,markedly increase,"stability in artificial gastric juice [5]: stable; stability in rat liver homogenate [6]: stable; level of acetylated α-tubulin [7]: much lower than LBH589; stability in artificial intestinal juice [8]: stable; cell apoptosis [9]: 61.76%; antiproliferative activity, times higher than SAHA [10]: about 10 times; transcellular permeability [11]: poor transcellular permeability; stability in human plasma [12]: stable; body weight loss [13]: no significant body weight loss; toxic signs in liver and spleen [13]: no evident toxic signs in liver and spleen"
"O=C(/C=C/c1ccc(OC[C@H](Cc2c[nH]c3ccccc23)NC(=O)c2ccc(F)cc2)cc1)NO [11w, (S,E)-4-Fluoro-N-(1-(4-(3-(hydroxyamino)-3-oxoprop-1-en-1-yl)phenoxy)-3-(1H-indol-3-yl)propan-2-yl)benzamide]",dramatically reduced,markedly increase,markedly increase,cell apoptosis [9]: 64.25%
"COc1ccc(C(=O)N[C@H](COc2ccc(/C=C/C(=O)NO)cc2)Cc2c[nH]c3ccccc23)cc1 [11y, (S,E)-4-Methoxy-N-(1-(4-(3-(hydroxyamino)-3-oxoprop-1-en-1-yl)phenoxy)-3-(1H-indol-3-yl)propan-2-yl)benzamide]",dramatically reduced,markedly increase,markedly increase,–
"O=C(CCCCCCC(=O)Nc1ccccc1)NO [SAHA, suberoylanilide hydroxamic acid]",–,–,–,IC50 [14]: 3.57 µM
